Results reported in ChEMBL document CHEMBL3352173, “Optimization of pyrrolamide topoisomerase II inhibitors toward identification of an antibacterial clinical candidate (AZD5099)” (J Med Chem, 2014).
pIC50: −log10 of the molar value. Values after ≈ are worked out from the molar mass of the structure shown.

Tests used:
Staphylococcus aureus [1] = experiment: Antimicrobial activity against methicillin-sensitive Staphylococcus aureus by broth microdilution/CLSI method; assay type: functional
DNA gyrase subunit B = DNA gyrase subunit B (Staphylococcus aureus, UniProt P0A0K8); experiment: Inhibition of ATPase activity of Staphylococcus aureus GyrB
In short: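 IC50 was determined against S. aureus GyrB in the routine screening assay. The enzyme concentration limits resolution below 10 nM.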

Staphylococcus aureus [2] = experiment: Antimicrobial activity against methicillin, quinolone-resistant Staphylococcus aureus by broth microdilution/CLSI method; assay type: functional; conditions: Staphylococcus aureus; read-out: MIC
Escherichia coli [3] = experiment: Antimicrobial activity against Escherichia coli tolC- by broth microdilution/CLSI method; assay type: functional; conditions: Escherichia coli; read-out: MIC
[4] = Octanol-phosphate buffer distribution coefficient, log D of the compound at pH 7.4 by shake flask method; assay type: physicochemical
Streptococcus pneumoniae = experiment: Antibacterial activity against Streptococcus pneumoniae by broth microdilution/CLSI method; assay type: functional
Moraxella catarrhalis = experiment: Antimicrobial activity against Moraxella catarrhalis by broth microdilution/CLSI method; assay type: functional
Haemophilus influenzae = experiment: Antimicrobial activity against Haemophilus influenzae by broth microdilution/CLSI method; assay type: functional; conditions: Haemophilus influenzae; read-out: MIC
Escherichia coli [5] = experiment: Antimicrobial activity against wild-type Escherichia coli Eco523 by broth microdilution/CLSI method; assay type: functional; conditions: Escherichia coli, Eco523; read-out: MIC
[6] = Percentage unbound in human plasma; assay type: ADME, cell-free
Streptococcus pyogenes = experiment: Antimicrobial activity against Streptococcus pyogenes by broth microdilution/CLSI method; assay type: functional
[7] = Staphylococcus aureus, read-out: MIC
[8] = Streptococcus pneumoniae, read-out: MIC
[9] = Moraxella catarrhalis, read-out: MIC

Chain of DNA gyrase subunit B (P0A0K8 whole entry): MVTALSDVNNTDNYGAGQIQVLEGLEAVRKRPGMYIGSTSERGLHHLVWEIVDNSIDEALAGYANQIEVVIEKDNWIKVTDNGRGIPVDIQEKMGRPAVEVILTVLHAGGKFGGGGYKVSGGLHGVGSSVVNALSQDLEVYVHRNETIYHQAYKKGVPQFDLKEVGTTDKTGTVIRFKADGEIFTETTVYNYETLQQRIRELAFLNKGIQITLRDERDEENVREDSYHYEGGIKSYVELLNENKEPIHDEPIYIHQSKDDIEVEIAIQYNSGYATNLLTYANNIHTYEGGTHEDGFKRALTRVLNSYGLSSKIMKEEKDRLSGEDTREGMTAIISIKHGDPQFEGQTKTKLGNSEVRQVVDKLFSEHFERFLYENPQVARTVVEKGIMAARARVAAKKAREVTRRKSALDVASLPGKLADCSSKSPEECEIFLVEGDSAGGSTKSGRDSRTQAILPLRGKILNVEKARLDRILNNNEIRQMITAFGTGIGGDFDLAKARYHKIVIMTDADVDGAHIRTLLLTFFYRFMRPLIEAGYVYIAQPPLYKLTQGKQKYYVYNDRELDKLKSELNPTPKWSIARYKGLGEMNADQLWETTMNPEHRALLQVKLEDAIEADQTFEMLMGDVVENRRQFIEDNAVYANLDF

Row | Structure (SMILES) | MIC (Staphylococcus aureus [1]; [7]) | pIC50 (DNA gyrase subunit B) | MIC (Staphylococcus aureus [2]) | MIC (Escherichia coli [3]) | logD [4] | MIC (Streptococcus pneumoniae; [8]) | MIC (Moraxella catarrhalis; [9]) | MIC (Haemophilus influenzae) | MIC (Escherichia coli [5]) | fraction unbound [6] | MIC (Streptococcus pyogenes) | MIC (Staphylococcus aureus [1]) | MIC (Streptococcus pneumoniae) | MIC (Moraxella catarrhalis)
1 | Cc1[nH]c(C(=O)N[C@@H]2CCN(c3ncc(C(=O)O)s3)C[C@@H]2O)c(Cl)c1Cl (racemic) | 16 µg/mL (≈ 38.2 µM) | 7.80 | 16 µg/mL (≈ 38.2 µM) | 1 µg/mL (≈ 2.38 µM) | -0.67 | 0.5 µg/mL (≈ 1.19 µM) | 4 µg/mL (≈ 9.54 µM) | 1 µg/mL (≈ 2.38 µM) | > 64 µg/mL |  |  |  |  | 
2 | COC[C@H]1CN(c2ncc(C(=O)O)s2)CC[C@H]1NC(=O)c1[nH]c(C)c(Cl)c1Cl (racemic) | > 8 µg/mL | 7.27 |  | 1 µg/mL (≈ 2.24 µM) | 0.06 | 4 µg/mL (≈ 8.94 µM) | 2 µg/mL (≈ 4.47 µM) | > 8 µg/mL | > 8 µg/mL | 0.052 |  |  |  | 
3 | Cc1[nH]c(C(=O)N[C@@H]2CCN(c3ncc(C(=O)O)s3)C[C@@H]2C)c(Cl)c1Cl (racemic) | 4 µg/mL (≈ 9.59 µM) | 7.85 | 4 µg/mL (≈ 9.59 µM) | 0.5 µg/mL (≈ 1.2 µM) | 0.54 | 0.5 µg/mL (≈ 1.2 µM) | 0.5 µg/mL (≈ 1.2 µM) | 2 µg/mL (≈ 4.79 µM) | > 8 µg/mL | 0.023 |  |  |  | 
4 | CO[C@@H]1CN(c2ncc(C(=O)O)s2)CC[C@@H]1NC(=O)c1[nH]c(C)c(Cl)c1Cl | 32 µg/mL (≈ 73.8 µM) | 6.85 | 32 µg/mL (≈ 73.8 µM) | 8 µg/mL (≈ 18.5 µM) |  | 1 µg/mL (≈ 2.31 µM) | 2 µg/mL (≈ 4.62 µM) | 16 µg/mL (≈ 36.9 µM) | > 64 µg/mL |  |  |  |  | 
5 | Cc1[nH]c(C(=O)N[C@@H]2CCN(c3ncc(C(=O)O)s3)C[C@@H]2F)c(Cl)c1Cl | 1.3 µg/mL (≈ 3.09 µM) | > 8.00 | 2.2 µg/mL (≈ 5.22 µM) | 0.081 µg/mL (≈ 0.192 µM) |  | 0.078 µg/mL (≈ 0.185 µM) | 0.046 µg/mL (≈ 0.109 µM) | 0.3 µg/mL (≈ 0.712 µM) | > 64 µg/mL |  | 0.092 µg/mL (≈ 0.218 µM) |  |  | 
6 | CO[C@@H]1CN(c2ncc(C(=O)O)s2)CC[C@H]1NC(=O)c1[nH]c(C)c(Cl)c1Cl | > 64 µg/mL | 6.96 | > 64 µg/mL | 2 µg/mL (≈ 4.62 µM) |  | 8 µg/mL (≈ 18.5 µM) | 2 µg/mL (≈ 4.62 µM) | 16 µg/mL (≈ 36.9 µM) | > 64 µg/mL |  |  |  |  | 
7 | COCCO[C@H]1CN(c2ncc(C(=O)O)s2)CC[C@H]1NC(=O)c1[nH]c(C)c(Cl)c1Cl (racemic) | > 8 µg/mL | > 8.00 |  | 2 µg/mL (≈ 4.19 µM) | 0.06 | 0.5 µg/mL (≈ 1.05 µM) | 1 µg/mL (≈ 2.09 µM) | 8 µg/mL (≈ 16.8 µM) | > 8 µg/mL | 0.094 |  |  |  | 
8 | CCO[C@H]1CN(c2ncc(C(=O)O)s2)CC[C@H]1NC(=O)c1[nH]c(C)c(Cl)c1Cl (racemic) | 1 µg/mL (≈ 2.24 µM) | > 8.00 | 2 µg/mL (≈ 4.47 µM) | 1 µg/mL (≈ 2.24 µM) | 0.67 | 0.031 µg/mL (≈ 0.0693 µM) | 0.13 µg/mL (≈ 0.291 µM) | 2 µg/mL (≈ 4.47 µM) | > 8 µg/mL | 0.031 |  |  |  | 
9 | CO[C@H]1CN(c2ncc(C(=O)O)s2)CC[C@H]1NC(=O)c1[nH]c(C)c(Cl)c1Cl (relative stereo) |  | > 8.00 | 1 µg/mL (≈ 2.31 µM) | 0.35 µg/mL (≈ 0.808 µM) |  |  |  | 0.3 µg/mL (≈ 0.692 µM) | > 64 µg/mL |  |  | 1 µg/mL (≈ 2.31 µM) | 0.063 µg/mL (≈ 0.145 µM) | 0.076 µg/mL (≈ 0.175 µM)
10 | CO[C@H]1CN(c2ncc(C(=O)O)s2)CC[C@@H]1NC(=O)c1[nH]c(C)c(Cl)c1Cl | > 64 µg/mL | 5.19 | > 64 µg/mL | 64 µg/mL (≈ 148 µM) |  | 64 µg/mL (≈ 148 µM) | 64 µg/mL (≈ 148 µM) | > 64 µg/mL | > 64 µg/mL |  |  |  |  | 
11 | Cc1[nH]c(C(=O)N[C@@H]2CCN(c3ncc(C(=O)O)s3)C[C@@H]2CO)c(Cl)c1Cl (racemic) | > 64 µg/mL | 7.74 | 64 µg/mL (≈ 148 µM) | 1 µg/mL (≈ 2.31 µM) | -0.42 | 8 µg/mL (≈ 18.5 µM) | 1 µg/mL (≈ 2.31 µM) | 16 µg/mL (≈ 36.9 µM) | > 64 µg/mL |  |  |  |  | 
12 | Cc1[nH]c(C(=O)N[C@@H]2CCN(c3ncc(C(=O)O)s3)C[C@@H]2Cl)c(Cl)c1Cl (racemic) | 0.35 µg/mL (≈ 0.8 µM) | > 8.00 | 2 µg/mL (≈ 4.57 µM) | 0.35 µg/mL (≈ 0.8 µM) | 0.75 | 0.044 µg/mL (≈ 0.101 µM) | 0.11 µg/mL (≈ 0.251 µM) | 0.18 µg/mL (≈ 0.411 µM) | > 8 µg/mL | 0.008 |  |  |  | 
